Measured values as given in ChEMBL document CHEMBL4613254, “Using the Cancer Dependency Map to Identify the Mechanism of Action of a Cytotoxic Alkenyl Derivative from the Fruit of Choerospondias axillaris” (J Nat Prod, 2020).
The source made the active and inactive calls. The rule behind the calls is not given here.

What was measured:
HCT-15 = experiment: Cytotoxicity against human HCT15 cells assessed as reduction in cell viability; format: functional, cell-based
HeLa = experiment: Cytotoxicity against human HeLa cells assessed as reduction in cell viability; format: functional, cell-based
A2780 = experiment: Cytotoxicity against human A2780 cells assessed as reduction in cell viability; format: functional, cell-based
A673 [1] = experiment: Growth inhibition of human A673 cells assessed as reduction in cell viability after 48 hrs by SRB assay; format: functional; settings: A673, 48 h
In short: (§1)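 Cells were kept in RPMI-1640 with 5% FBS and 50 μg/mL gentamicin at 37 °C and 5% CO2, and plated at 4,000–6,000 cells/well to adhere overnight. Compounds in DMSO (0.5% v/v final) went to triplicate wells for 48 h. Cells were fixed with 10% TCA, and time-0 plates were fixed at dosing. SRB absorbance was read at 560 nm, with GI50 fitted by non-linear regression for each experiment.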

[2] = Growth inhibition of human SJCRH30 cells assessed as reduction in cell viability after 48 hrs by SRB assay; format: functional; in short: as §1
[3] = Growth inhibition of human D283 cells assessed as reduction in cell viability after 48 hrs by SRB assay; format: functional; settings: D283, 48 h
In short: (§2)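 Cells were grown in IMEM with 5% FBS and 25 μg/mL gentamicin at 37 °C and 5% CO2, then seeded at 4,000–6,000 cells/well overnight. DMSO solutions (0.5% v/v final) were added to triplicate wells for 48 h, and time-0 plates were fixed at addition. Fixation was with TCA; for D283, 20% TCA was added straight into the medium. SRB absorbance at 560 nm gave GI50 by non-linear regression.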

Hep293TT = experiment: Growth inhibition of human Hep293TT cells assessed as reduction in cell viability after 48 hrs by SRB assay; format: functional; in short: as §1
SK-ES1 = experiment: Growth inhibition of human SK-ES-1 cells assessed as reduction in cell viability after 48 hrs by SRB assay; format: functional; settings: SK-ES1, 48 h; in short: as §1
D341 cell line = experiment: Growth inhibition of human D341 cells assessed as reduction in cell viability after 48 hrs by SRB assay; format: functional; settings: D341, 48 h; in short: as §2
HCC1806 = experiment: Growth inhibition of human HCC1806 cells assessed as reduction in cell viability up to 10 uM after 48 hrs by SRB assay; format: functional, cell-based; in short: as §1
Daoy = experiment: Growth inhibition of human DaOY cells assessed as reduction in cell viability up to 10 uM after 48 hrs by SRB assay; format: functional, cell-based; in short: as §2
[4] = biological target: T1, Monocarboxylate transporter 1 (Homo sapiens) (UniProt P53985); experiment: Inhibition of MCT1 in human A673 cells assessed as reduction in BrPA-induced cytotoxicity at 10 nM by SRB assay; format: cell-based
T1 sequence (whole entry): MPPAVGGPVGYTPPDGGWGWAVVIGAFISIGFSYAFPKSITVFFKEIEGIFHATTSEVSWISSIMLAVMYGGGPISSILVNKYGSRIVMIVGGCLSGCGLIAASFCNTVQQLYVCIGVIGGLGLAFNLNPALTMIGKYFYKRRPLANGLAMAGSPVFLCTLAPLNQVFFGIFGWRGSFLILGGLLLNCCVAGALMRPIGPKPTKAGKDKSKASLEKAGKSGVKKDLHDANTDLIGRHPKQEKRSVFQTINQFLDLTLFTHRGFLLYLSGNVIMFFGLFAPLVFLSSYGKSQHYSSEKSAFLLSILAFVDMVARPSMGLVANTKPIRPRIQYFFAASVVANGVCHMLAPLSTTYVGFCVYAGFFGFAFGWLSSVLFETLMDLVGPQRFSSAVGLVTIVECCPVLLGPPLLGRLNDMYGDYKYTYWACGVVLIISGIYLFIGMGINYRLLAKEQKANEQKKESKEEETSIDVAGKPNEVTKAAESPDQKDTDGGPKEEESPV
In short: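 A-673 cells were grown in RPMI-1640 with 5% FBS. Test compound or AZD3965 was added 1 h before BrPA, with DMSO as the vehicle control. Viability was read by SRB staining after TCA fixation, with absorbance at 560 nm.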

A673 [5] = experiment: Growth inhibition of human A673 cells assessed as reduction in cell viability up to 10 uM after 48 hrs by SRB assay; format: functional, cell-based; in short: as §1

| Structure (SMILES) | GI50 (A673 [1]) | GI50 [2] | GI50 [3] | GI50 (Hep293TT) | further results |
| --- | --- | --- | --- | --- | --- |
| CCCC/C=C\CCCCCCCCCCC[C@@H]1C[C@]2(O)CC(=O)C[C@H](O1)[C@@H]2O | – | – | – | – | IC50 (HCT-15): 3000 to 30000 nM; IC50 (HeLa): 3000 to 30000 nM; IC50 (A2780): 3000 to 30000 nM |
| CCCC/C=C\CCCCCCCCCCC[C@H](O)C[C@]1(O)CC(=O)C=C[C@H]1O | 580 nM | 180 nM | 400 nM | 390 nM | – |
| CCCC/C=C\CCCCCCCCCCC[C@H](O)Cc1cc(O)ccc1O | 320 nM | 120 nM | 240 nM | 700 nM | – |
| CCCC/C=C\CCCCCCCCC[C@H](O)C[C@]1(O)CC(=O)C=C[C@H]1O | 650 nM | 240 nM | 410 nM | 500 nM | – |
| CCCC/C=C\CCCCCCCCC[C@H](O)Cc1cc(O)ccc1O | 160 nM | 170 nM | 80 nM | 1020 nM | – |
| CCCC/C=C\CCCCCCCCCCCc1cc2cc(O)ccc2o1 | 190 nM | > 10000 nM | 70 nM | > 10000 nM | GI50 (SK-ES1): 120 nM; GI50 (D341 cell line): 20 nM; growth inhibition (GI) (HCC1806): inactive; growth inhibition (GI) (Daoy): inactive; inhibition [4]: Active |
| Cc1[nH]nc(C(F)(F)F)c1Cc1sc2c(c1C(=O)N1C[C@](C)(O)CO1)c(=O)n(C)c(=O)n2C(C)C | – | – | – | – | inhibition [4]: Active; growth inhibition (GI) (A673 [5]): inactive |
